Measurements gathered from unrelated publications.
Lines come from different studies, so protocols differ.
Target: Eukaryotic translation initiation factor 2-alpha kinase 3 (EIF2AK3, Homo sapiens, UniProt Q9NZJ5)
Sequence (Q9NZJ5 30-1116, as in one of the studies): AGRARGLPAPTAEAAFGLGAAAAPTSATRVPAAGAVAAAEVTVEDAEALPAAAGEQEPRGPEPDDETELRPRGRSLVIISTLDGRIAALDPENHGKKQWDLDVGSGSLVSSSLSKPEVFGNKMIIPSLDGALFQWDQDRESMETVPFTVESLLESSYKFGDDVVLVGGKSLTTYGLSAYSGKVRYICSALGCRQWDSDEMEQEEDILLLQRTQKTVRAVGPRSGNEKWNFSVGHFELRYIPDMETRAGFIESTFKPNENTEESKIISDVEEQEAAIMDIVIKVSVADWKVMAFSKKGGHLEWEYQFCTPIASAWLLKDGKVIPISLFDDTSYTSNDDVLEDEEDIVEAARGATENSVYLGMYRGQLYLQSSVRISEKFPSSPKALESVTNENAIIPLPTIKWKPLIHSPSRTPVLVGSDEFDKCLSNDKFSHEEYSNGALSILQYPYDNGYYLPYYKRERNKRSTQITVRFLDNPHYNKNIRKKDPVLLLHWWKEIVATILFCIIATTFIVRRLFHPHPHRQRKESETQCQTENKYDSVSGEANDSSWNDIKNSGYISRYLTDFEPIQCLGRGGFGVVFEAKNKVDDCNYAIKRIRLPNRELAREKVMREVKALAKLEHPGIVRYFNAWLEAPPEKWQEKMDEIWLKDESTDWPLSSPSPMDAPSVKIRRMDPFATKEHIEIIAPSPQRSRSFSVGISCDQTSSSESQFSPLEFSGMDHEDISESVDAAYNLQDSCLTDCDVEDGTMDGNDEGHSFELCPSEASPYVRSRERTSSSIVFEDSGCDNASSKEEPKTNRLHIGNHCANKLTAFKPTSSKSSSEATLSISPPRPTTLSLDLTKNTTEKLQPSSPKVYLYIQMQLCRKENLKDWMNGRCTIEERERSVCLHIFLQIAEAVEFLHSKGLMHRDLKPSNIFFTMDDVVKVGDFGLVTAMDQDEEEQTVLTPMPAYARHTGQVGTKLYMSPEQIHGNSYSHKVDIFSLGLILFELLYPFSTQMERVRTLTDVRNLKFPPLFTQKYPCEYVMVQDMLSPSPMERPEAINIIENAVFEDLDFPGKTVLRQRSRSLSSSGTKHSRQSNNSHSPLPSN

Compound | observed | action | technique | tested at | measurement | value
CC/C(=N\NC(=O)NCc1cccc(O)c1)c1ccc(O)c(C)c1O | enzyme activity | inhibitor | – | 0.1 µM | inhibition | 4.2%
CN1CC(Oc2cnc(C#N)cc2-c2ccn3nc(NC(=O)C4CC4)cc3c2)C1 | enzyme activity | inhibitor | – | 1 µM | inhibition | 0%
Cc1cnc(NC2CCOCC2)nc1-n1cnc(C(=O)NC(CN)c2cc(F)cc(Cl)c2)c1 (stereo not drawn) | enzyme activity | inhibitor | radiometric | 1 µM | remaining activity | 101%
Cc1cc(NC(=O)c2cccc3cc(-c4cccc5[nH]nc(N)c45)ccc23)ccc1F | enzyme activity | inhibitor | – | 0.1 µM | activity vs control | 94%
COc1cc(/C=C/C(=O)CC(=O)/C=C/c2ccc(O)c(OC)c2)ccc1O | enzyme activity | inhibitor | – | 1 µM | activity vs control | 95%
CNC(=O)c1cc2c(Oc3ccc(NC(=O)C4(C(=O)Nc5ccc(F)cc5)CC4)cc3)ccnc2cc1OC | enzyme activity | inhibitor | radiometric | 1 µM | inhibition | 73%
Cc1ccc(NC(=O)c2ccc(C)c(C(F)(F)F)c2)cc1C#Cc1nn(C2CCC(O)CC2)c2ncnc(N)c12 (stereo not drawn) | cell-free assay | – | – | 10 µM | remaining signal | 39%
CC(C)(C)c1nc2c(s1)c1nc(N)ncc1c1ccc(NS(=O)(=O)c3c(F)cccc3F)c(F)c12 | enzyme activity | inhibitor | radiometric | 1 µM | remaining activity | 47%
COc1cc(Nc2cnc(C#N)c(O[C@H](C)CN(C)C)n2)ncc1-c1cnn(C)c1 | enzyme activity | inhibitor | radiometric | 1 µM | remaining activity | 101%
CC(C)(C)c1nc(-c2cccc(NS(=O)(=O)c3c(F)cccc3F)c2F)c(-c2ccnc(N)n2)s1 | enzyme activity | inhibitor | radiometric | 1 µM | remaining activity | 4%
COc1cccc2c(NCc3ccccc3)nc(-n3c(N)nc4ccccc43)nc12 | target engagement in cells | inhibitor | chemoproteomics | 20 mM | inhibition | -7.4%
Cc1ccc(C(=O)NCc2ccsc2)cc1C#Cc1cn(C(C)C)c2ncnc(N)c12 | enzyme activity | inhibitor | – | 1 µM | activity vs control | 82%
CCCCNc1ncc2c(-c3ccc(F)cc3)nn(C[C@H]3CC[C@H](N)CC3)c2n1 | target engagement in cells | inhibitor | chemoproteomics | 20 mM | inhibition | 17%
FC(F)(F)Oc1cccc(-c2cnc3ccc(-c4ccncc4)nn23)c1 | enzyme activity | inhibitor | radiometric | 1 µM | activity vs control | 74%
CCN(CC)c1ccc(C2=NNC(=O)CC2C)cc1[N+](=O)[O-] (stereo not drawn) | enzyme activity | inhibitor | – | 10 µM | remaining activity | 110%
